Assay results reported in ChEMBL document CHEMBL4689842, “EUbOPEN Chemogenomics Library wave 1” (2021).

Tested on: Fibroblast
Test: Multiplex assay against human fibroblast
Type: toxicity, cell-based
In short: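 Imaging took place on a CQ1 microscope at 37°C and 5% CO2 once compound had been added to live cells stained at seeding with Hoechst33342, BioTracker Green Microtubule Cytoskeleton Dye, MitoTracker Red and Annexin V Alexa Fluor 680. CellPathfinder machine-learning gating classed cells as Hoechst high-intensity objects or normal cells, classed normal cells as having healthy, pyknosed or fragmented nuclei, and classed pyknosed cells as mitotic or apoptotic. Tubulin, mitochondrial-mass and membrane-permeability phenotypes are per cents of the healthy-nucleus cells.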

[1] = 12 h, 1 µM, compound concentration 1 uM, replicate 1
[2] = 12 h, 1 µM, compound concentration 1 uM, replicate 2
[3] = 12 h, 10 µM, compound concentration 10 uM, replicate 1
[4] = 12 h, 10 µM, compound concentration 10 uM, replicate 2
[5] = 24 h, 1 µM, compound concentration 1 uM, replicate 1
[6] = 24 h, 1 µM, compound concentration 1 uM, replicate 2
[7] = 24 h, 10 µM, compound concentration 10 uM, replicate 1
[8] = 24 h, 10 µM, compound concentration 10 uM, replicate 2
[9] = 48 h, 1 µM, compound concentration 1 uM, replicate 1
[10] = 48 h, 1 µM, compound concentration 1 uM, replicate 2
[11] = 48 h, 10 µM, compound concentration 10 uM, replicate 1
[12] = 48 h, 10 µM, compound concentration 10 uM, replicate 2

With `C=CC(=O)Nc1cc(-n2c(=O)ccc3cnc4ccc(-c5ccc(NS(C)(=O)=O)cc5)cc4c32)ccc1C` the “Population Apoptotic (%)” value [1] was 52%, the “Population Fragmented Nuclei (%)” value [1] was 37% and the “Population Healthy Nuclei (%)” value [1] was 32%. For the same molecule, the “Population Hoechst High Intensity Objects (%)” value [1] was 7%, the “Population Membrane Permeable-Phenotype (%)” value [1] was 15% and the “Population Mitochondria Different-Phenotype (%)” value [1] was 3%. The “Population Mitotic Cells (%)” value [1] was 47%, the “Population Normal (%)” value [1] was 92% and the “Population Pyknosed Nuclei (%)” value [1] was 29%. For the same molecule, the “Population Tubulin-Different-Phenotype (%)” value [1] was 30%, the “Total Cell Count” value [1] was 85 and the “Population Apoptotic (%)” value [2] was 33%. For the same molecule, the “Population Fragmented Nuclei (%)” value [2] was 10%, the “Population Healthy Nuclei (%)” value [2] was 77% and the “Population Membrane Permeable-Phenotype (%)” value [2] was 0%. For the same molecule, the “Population Mitochondria Different-Phenotype (%)” value [2] was 10%, the “Population Mitotic Cells (%)” value [2] was 66% and the “Population Pyknosed Nuclei (%)” value [2] was 12%. The “Population Tubulin-Different-Phenotype (%)” value [2] was 10%, the “Total Cell Count” value [2] was 53 and the “Population Apoptotic (%)” value [3] was 51%. For the same molecule, the “Population Fragmented Nuclei (%)” value [3] was 30%, the “Population Healthy Nuclei (%)” value [3] was 39% and the “Population Hoechst High Intensity Objects (%)” value [3] was 8%. The “Population Membrane Permeable-Phenotype (%)” value [3] was 32%, the “Population Mitochondria Different-Phenotype (%)” value [3] was 13% and the “Population Mitotic Cells (%)” value [3] was 48%. For the same molecule, the “Population Normal (%)” value [3] was 91%, the “Population Pyknosed Nuclei (%)” value [3] was 30% and the “Population Tubulin-Different-Phenotype (%)” value [3] was 55%. The “Total Cell Count” value [3] was 120, the “Population Apoptotic (%)” value [4] was 76% and the “Population Fragmented Nuclei (%)” value [4] was 8%. For the same molecule, the “Population Healthy Nuclei (%)” value [4] was 54%, the “Population Hoechst High Intensity Objects (%)” value [4] was 9% and the “Population Membrane Permeable-Phenotype (%)” value [4] was 12%. The “Population Mitochondria Different-Phenotype (%)” value [4] was 56%, the “Population Mitotic Cells (%)” value [4] was 23% and the “Population Normal (%)” value [4] was 90%. For the same molecule, the “Population Pyknosed Nuclei (%)” value [4] was 36%, the “Population Tubulin-Different-Phenotype (%)” value [4] was 52% and the “Total Cell Count” value [4] was 51. The “Population Apoptotic (%)” value [5] was 54%, the “Population Fragmented Nuclei (%)” value [5] was 23% and the “Population Healthy Nuclei (%)” value [5] was 44%. The “Population Hoechst High Intensity Objects (%)” value [5] was 11%, the “Population Membrane Permeable-Phenotype (%)” value [5] was 22% and the “Population Mitochondria Different-Phenotype (%)” value [5] was 16%. For the same molecule, the “Population Mitotic Cells (%)” value [5] was 45%, the “Population Normal (%)” value [5] was 88% and the “Population Pyknosed Nuclei (%)” value [5] was 31%. The “Population Tubulin-Different-Phenotype (%)” value [5] was 38%, the “Total Cell Count” value [5] was 78 and the “Population Apoptotic (%)” value [6] was 55%. The “Population Fragmented Nuclei (%)” value [6] was 11%, the “Population Healthy Nuclei (%)” value [6] was 76% and the “Population Hoechst High Intensity Objects (%)” value [6] was 2%. For the same molecule, the “Population Membrane Permeable-Phenotype (%)” value [6] was 3%, the “Population Mitochondria Different-Phenotype (%)” value [6] was 15% and the “Population Mitotic Cells (%)” value [6] was 44%. The “Population Normal (%)” value [6] was 97%, the “Population Pyknosed Nuclei (%)” value [6] was 11% and the “Population Tubulin-Different-Phenotype (%)” value [6] was 22%. For the same molecule, the “Total Cell Count” value [6] was 79, the “Population Apoptotic (%)” value [7] was 50% and the “Population Fragmented Nuclei (%)” value [7] was 36%. The “Population Healthy Nuclei (%)” value [7] was 39%, the “Population Hoechst High Intensity Objects (%)” value [7] was 9% and the “Population Membrane Permeable-Phenotype (%)” value [7] was 35%. For the same molecule, the “Population Mitochondria Different-Phenotype (%)” value [7] was 5%, the “Population Mitotic Cells (%)” value [7] was 50% and the “Population Normal (%)” value [7] was 90%. The “Population Pyknosed Nuclei (%)” value [7] was 23%, the “Population Tubulin-Different-Phenotype (%)” value [7] was 50% and the “Total Cell Count” value [7] was 141. The “Population Apoptotic (%)” value [8] was 84%, the “Population Fragmented Nuclei (%)” value [8] was 21% and the “Population Healthy Nuclei (%)” value [8] was 32%. The “Population Hoechst High Intensity Objects (%)” value [8] was 5%, the “Population Membrane Permeable-Phenotype (%)” value [8] was 22% and the “Population Mitochondria Different-Phenotype (%)” value [8] was 50%. The “Population Mitotic Cells (%)” value [8] was 15%, the “Population Normal (%)” value [8] was 94% and the “Population Pyknosed Nuclei (%)” value [8] was 46%. For the same molecule, the “Population Tubulin-Different-Phenotype (%)” value [8] was 33%, the “Total Cell Count” value [8] was 59 and the “Population Apoptotic (%)” value [9] was 61%. For the same molecule, the “Population Fragmented Nuclei (%)” value [9] was 32%, the “Population Healthy Nuclei (%)” value [9] was 43% and the “Population Hoechst High Intensity Objects (%)” value [9] was 6%. For the same molecule, the “Population Membrane Permeable-Phenotype (%)” value [9] was 25%, the “Population Mitochondria Different-Phenotype (%)” value [9] was 3% and the “Population Mitotic Cells (%)” value [9] was 38%. The “Population Normal (%)” value [9] was 93%, the “Population Pyknosed Nuclei (%)” value [9] was 24% and the “Population Tubulin-Different-Phenotype (%)” value [9] was 34%. For the same molecule, the “Total Cell Count” value [9] was 79, the “Population Apoptotic (%)” value [10] was 0% and the “Population Fragmented Nuclei (%)” value [10] was 28%. For the same molecule, the “Population Healthy Nuclei (%)” value [10] was 65%, the “Population Hoechst High Intensity Objects (%)” value [10] was 12% and the “Population Membrane Permeable-Phenotype (%)” value [10] was 19%. For the same molecule, the “Population Mitochondria Different-Phenotype (%)” value [10] was 7%, the “Population Mitotic Cells (%)” value [10] was 100% and the “Population Normal (%)” value [10] was 87%. For the same molecule, the “Population Pyknosed Nuclei (%)” value [10] was 6%, the “Population Tubulin-Different-Phenotype (%)” value [10] was 21% and the “Total Cell Count” value [10] was 72. The “Population Apoptotic (%)” value [11] was 78%, the “Population Fragmented Nuclei (%)” value [11] was 39% and the “Population Healthy Nuclei (%)” value [11] was 43%. The “Population Hoechst High Intensity Objects (%)” value [11] was 18%, the “Population Membrane Permeable-Phenotype (%)” value [11] was 29% and the “Population Mitochondria Different-Phenotype (%)” value [11] was 4%. For the same molecule, the “Population Mitotic Cells (%)” value [11] was 21%, the “Population Normal (%)” value [11] was 81% and the “Population Pyknosed Nuclei (%)” value [11] was 17%. The “Population Tubulin-Different-Phenotype (%)” value [11] was 56%, the “Total Cell Count” value [11] was 135 and the “Population Apoptotic (%)” value [12] was 100%. For the same molecule, the “Population Fragmented Nuclei (%)” value [12] was 56%, the “Population Healthy Nuclei (%)” value [12] was 42% and the “Population Hoechst High Intensity Objects (%)” value [12] was 15%. For the same molecule, the “Population Membrane Permeable-Phenotype (%)” value [12] was 33%, the “Population Mitochondria Different-Phenotype (%)” value [12] was 1% and the “Population Mitotic Cells (%)” value [12] was 0%. For the same molecule, the “Population Normal (%)” value [12] was 85%, the “Population Pyknosed Nuclei (%)” value [12] was 0% and the “Population Tubulin-Different-Phenotype (%)” value [12] was 50%. The “Total Cell Count” value [12] was 140.
